Measurements taken from article PMC7114156 (Antiviral Research, 2009).
Like-named read-outs stand apart in the source and are kept apart here. Marks after values point to notes of the source that are not given here.

Tests used:
Huh7 = assay: Growth of Huh7, MTS; format: cell-based, human
In short: (§1)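 Cells were plated in 96-well plates in medium holding serial dilutions of test compound, 1 nM to 10 μM, with DMSO ≤1% (v/v) final. Growth was read by MTS after 72 h at 37 °C: 2 h with reagent plus phenazine methosulfate, then A490. K and Imax came from a fit to a modified Hill equation. Vero cells are African Green monkey.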

HKC cells = assay: mRNA measurement by RT-qPCR in HKC cells; format: cell-based, human; conditions: for Fold increase due to GSK983, ABCD1 mRNA / Fold increase due to GSK983, ABCG1 mRNA / Fold increase due to GSK983, ADAMTS5 mRNA / Fold increase due to GSK983, BIK mRNA / Fold increase due to GSK983, MDM2 mRNA / Fold increase due to GSK983, MGP mRNA / Fold increase due to GSK983, CDKN1A mRNA / Fold increase due to GSK983, CSF2 mRNA / Fold increase due to GSK983, IFI6 mRNA / Fold increase due to GSK983, IFI16 mRNA / Fold increase due to GSK983, MMP1 mRNA / Fold increase due to GSK983, IRF3 mRNA / Fold increase due to GSK983, IRF9 mRNA: HKC cells
Vero cells = assay: Growth of uninfected Vero cells, MTS; format: cell-based, African Green monkey
In short: as §1

W12-20850 cells = assay: Growth of W12-20850 cells, actin DNA by qPCR; format: cell-based, human
HSV-1 = HSV-1 infection in Vero cells; format: cell-based
[1] = Growth of activated PBMC, MTS; format: cell-based; conditions: human, activated PBMCs
In short: (§2)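 Primary cells were plated in 96-well plates with serial dilutions of test compound, 3 nM to 100 μM, for 72 h at 37 °C. Read-out was CTG for resting B and CD4 T cells and MTS for PBMC, WI38 and HUVEC. Purity was 90–95% for B cells and 97% for CD4 cells. Activated PBMCs were stimulated with phytohemagglutinin plus IL2.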

adenovirus type 5 = assay: Adenovirus assay: adenovirus-5 replication in HFF cells, viral DNA by qPCR; format: cell-based; conditions: Ad5 in HFF cells, MOI 3, 72 h
[2] = system: a variety of unrelated viruses; assay: Replication of a variety of unrelated viruses in vitro; format: cell-based
[3] = Growth of resting CD4 T cells, CTG; format: cell-based; conditions: human
In short: as §2

EBV = assay: Viral yield in IM9 cells by quantitative PCR; format: cell-based; conditions: data not shown
[4] = system: activated primary B cells; assay: Growth of activated primary B cells, CTG; format: cell-based, human; conditions: read-out: CC50, host primary cell growth, 72 h
[5] = Growth of resting B cells, CTG; format: cell-based; conditions: human
In short: as §2

W12 20861 = assay: Growth of W12 20861; format: cell-based, human; conditions: 72 h
In short: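 Cell lines carrying integrated viral genomes were plated in 96-well plates in medium with test compound. Growth was read by ATP luminescence (CellTiter-Glo) for HEK293 and WI38 VA13, and by MTS reduction (A490 after 2 h at 37 °C) for Namalwa, W12 20861, SiHa, Caski and HeLa. K and Imax came from a fit to a modified Hill equation.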

HPV-16 = assay: HPV DNA by qPCR in W12-20850 cells; format: cell-based
HPV = assay: Viral DNA levels in the three HPV-infected cell lines; format: cell-based; conditions: read-out: K values, viral DNA levels
B-LCL 5/2/1 = assay: Growth of B-LCL 5/2/1; format: cell-based, human
CIN612 cells = assay: Growth of CIN612 cells, MTS; format: cell-based, human
MT4 cells = assay: Growth of MT4 cell line; format: cell-based, human; conditions: for EC50: K ∼ EC50
IM9 cells = assay: Apoptosis assay; format: cell-based, human; conditions: IM9, 20 h exposure
In short: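 Apoptosis read as cytoplasmic histone-associated DNA fragments with a Cell Death Detection ELISA kit. Exposure was 20 h for IM9 and MT4 and 40 h for W12 and U937. A405 was read kinetically at 30 °C, and the rate per hour came from linear regression of the linear portion. A Fas-activating antibody was the positive control.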

IFIT1 promoter = assay: Luciferase assay, luciferase under control of the IFIT1 promoter in HEK293 cells; format: cell-based, human; conditions: 10 and 30 nM, over a 48-h period
[6] = Growth of HUVEC endothelial cells, MTS; format: cell-based; conditions: human
In short: as §2

[7] = 10 nM, 24 h, not significantly different from 1
[8] = 100 nM, 24 h, not significantly different from 1
[9] = 100 nM, 48 h, not significantly different from 1
[10] = Homo sapiens, read-out: K, Growth, MTS

## O=C(N[C@@H]1CCCc2c1[nH]c1ccc(Cl)cc21)c1ccccn1 [GSK983, N-[(1R)-6-Chloro-2,3,4,9-tetrahydro-1H-carbazol-1-yl]-2-pyridinecarboxamide]
Huh7; Homo sapiens, Huh-7, 72 h, read-out: K, growth, MTS
  EC50: 41 ± 10 nM
Huh7; Huh7, liver epithelial, 72 h
  Imax, Growth, MTS: 26 ± 1%
HKC cells; 10 nM, 24 h
  Fold increase due to GSK983, ABCD1 mRNA: 2.0 fold
  Fold increase due to GSK983, ABCG1 mRNA: 2.5 fold
  Fold increase due to GSK983, ADAMTS5 mRNA: 2.6 fold
  Fold increase due to GSK983, BIK mRNA: 2.2 fold
  Fold increase due to GSK983, MDM2 mRNA: 2.1 fold
  Fold increase due to GSK983, MGP mRNA: 1.9 fold
HKC cells; [7]
  Fold increase due to GSK983, CDKN1A mRNA: 1.7 ^b fold
  Fold increase due to GSK983, CSF2 mRNA: 1 ^b fold
  Fold increase due to GSK983, IFI6 mRNA: 1.3 ^b fold
  Fold increase due to GSK983, IFI16 mRNA: 2.3 ^b fold
  Fold increase due to GSK983, MMP1 mRNA: 5.8 ^b fold
HKC cells; 10 nM, 48 h
  Fold increase due to GSK983, ABCD1 mRNA: 4.5 fold
  Fold increase due to GSK983, ABCG1 mRNA: 3.1 fold
  Fold increase due to GSK983, ADAMTS5 mRNA: 2.3 fold
  Fold increase due to GSK983, BIK mRNA: 1.8 fold
  Fold increase due to GSK983, CDKN1A mRNA: 1.6 fold
  Fold increase due to GSK983, CSF2 mRNA: 4.1 fold
  Fold increase due to GSK983, IFI16 mRNA: 2.7 fold
  Fold increase due to GSK983, IRF3 mRNA: 2.4 fold
  Fold increase due to GSK983, MDM2 mRNA: 3.2 fold
  Fold increase due to GSK983, MGP mRNA: 2.9 fold
  Fold increase due to GSK983, MMP1 mRNA: 2.2 fold
HKC cells; 10 nM, 48 h, not significantly different from 1
  Fold increase due to GSK983, IRF9 mRNA: 1.5 ^b fold
HKC cells; 100 nM, 24 h
  Fold increase due to GSK983, ABCD1 mRNA: 2.3 fold
  Fold increase due to GSK983, ABCG1 mRNA: 5.0 fold
  Fold increase due to GSK983, BIK mRNA: 2.3 fold
  Fold increase due to GSK983, CDKN1A mRNA: 1.8 fold
  Fold increase due to GSK983, CSF2 mRNA: 2.8 fold
  Fold increase due to GSK983, IRF9 mRNA: 1.6 fold
  Fold increase due to GSK983, MDM2 mRNA: 2.4 fold
  Fold increase due to GSK983, MGP mRNA: 2.0 fold
HKC cells; [8]
  Fold increase due to GSK983, ADAMTS5 mRNA: 1.3 ^b fold
  Fold increase due to GSK983, IFI6 mRNA: 1.1 ^b fold
  Fold increase due to GSK983, IRF3 mRNA: 1.1 ^b fold
  Fold increase due to GSK983, MMP1 mRNA: 5.2 ^b fold
HKC cells; 100 nM, 48 h
  Fold increase due to GSK983, ABCD1 mRNA: 3.7 fold
  Fold increase due to GSK983, ABCG1 mRNA: 4.8 fold
  Fold increase due to GSK983, ADAMTS5 mRNA: 7.5 fold
  Fold increase due to GSK983, BIK mRNA: 3.7 fold
  Fold increase due to GSK983, CDKN1A mRNA: 4.3 fold
  Fold increase due to GSK983, CSF2 mRNA: 5.8 fold
  Fold increase due to GSK983, MDM2 mRNA: 2.9 fold
  Fold increase due to GSK983, MGP mRNA: 3.0 fold
  Fold increase due to GSK983, MMP1 mRNA: 5.0 fold
HKC cells; [9]
  Fold increase due to GSK983, IFI16 mRNA: 0.8 ^b fold
  Fold increase due to GSK983, IRF3 mRNA: 0.8 ^b fold
  Fold increase due to GSK983, IRF9 mRNA: 1.5 ^b fold
HKC cells; primary human keratinocytes, at both 10 and 100 nM, 546 genes
  Number of genes of the Pathway Set with significant increases in expression: 9 genes
Vero cells; data not shown
  Outcome of growth inhibition over time: cytostasis
Vero cells; data of Fig. 3
  Imax, uninfected host cell growth, MTS: 37%
Vero cells; kidney epithelial, 72 h, 4 titrations
  Imax, Growth, MTS: 43 ± 1%
W12-20850 cells; Homo sapiens, W12-20850, read-out: K, Growth, Actin DNA, qPCR
  EC50: 6 ± 0.4 nM
W12-20850 cells; W12-20850
  Imax, Growth, Actin DNA, qPCR: 60 ± 1%
HSV-1; at concentrations below 1 μM
  Susceptibility of HSV-1: not susceptible
HSV-1; concentration range 1 nM to 100 μM
  Inhibition of HSV-1 infection in Vero cells: 50% inhibition in the micromolar range
[1]
  CC50 at 72 h: 224000 nM
Adenovirus type 5
  Imax, viral DNA by qPCR: 100%
[2]; productive or episomal infections
  Observed maximum inhibition of viral DNA: 86–99%
[2]; read-out: EC50 values, replication of a variety of unrelated viruses in vitro
  EC50: 5 to 20 nM
[3]
  CC50 at 72 h: 60000 nM
EBV
  Viral yield in IM9 cells by quantitative PCR: decrease in parallel with inhibition of cell growth
[4]
  CC50: > 10000 nM
[5]
  CC50 at 72 h: > 10000 nM
W12 20861; [10]
  EC50: 25 ± 9 nM
W12 20861; W12 20861, HPV16 integrated
  Imax, Growth, MTS: 35 ± 2.8%
HPV-16; HPV DNA qPCR in W12-20850 vs HKC
  Selectivity index: 12,000 ± 4,000
HPV-16; W12-20850, HPV type 16
  Imax, HPV DNA, qPCR: 85 ± 2%
HPV-16; W12-20850, read-out: K, HPV DNA, qPCR
  EC50: 3.3 ± 0.5 nM
HPV-16; W12 cells, at 100 nM GSK983, reduced from 460
  HPV copy number, expressed as HPV genomes per actin gene: 150 HPV genomes per actin gene
HPV
  EC50: 2 to 5 nM
B-LCL 5/2/1; B-LCL 5/2/1 (EBV) vs activated B cell
  Selectivity index: >700 ± 15
B-LCL 5/2/1; B-LCL 5/2/1 (EBV), CTG, 72 h
  Imax, cell line growth: 93 ± 1%
B-LCL 5/2/1; Homo sapiens, 72 h, read-out: K, cell line growth
  EC50: 14 ± 0.3 nM
CIN612 cells; CIN612
  Imax, Growth, MTS: 70 ± 1%
CIN612 cells; [10]
  EC50: 2.8 ± 0.1 nM
MT4 cells; Homo sapiens, MT4, 72 h, read-out: K, cell line growth, MT4 (HTLV1), CTG, 72 h
  EC50: 8 nM
MT4 cells; MT4 (HTLV1) vs activated CD4 T cell
  Selectivity index: 7600 ± 1000
MT4 cells; read-out: K, cell line growth, MT4 (HTLV1), CTG, 72 h
  EC50: 7.5 ± 0.6 nM
IM9 cells
  Apoptosis: induced apoptosis
IFIT1 promoter
  Induction of luciferase under control of the IFIT1 promoter: Strong induction
[6]
  CC50 at 72 h: > 10000 nM
